Values after ≈ are worked out from the molar mass of the structure shown. Active and inactive are the calls of the source. No cut-off for these calls is given here.
Legend:
Cryptococcus neoformans [1] = test: Antifungal activity against Cryptococcus neoformans ATCC 32264 after 48 hrs by microplate reader analysis; assay type: functional; settings: ATCC 32264, 48 h
In short: (§1)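 Microplate growth-inhibition assay in RPMI-1640, compound at final 250–0.98 µg/mL (DMSO ≤1%). Inoculum 1–5 × 10³ CFU/mL. Sterility and DMSO growth controls included. Percent inhibition is computed from blank-corrected OD relative to the growth control, tested in duplicate.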

Candida albicans [2] = test: Antifungal activity against Candida albicans ATCC 10231 assessed as growth inhibition at 3.9 ug/mL after 24 hrs by microplate reader analysis; assay type: functional; settings: ATCC 10231, 24 h, read-out: GI
In short: (§2)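 96-well RPMI-1640 wells with compound at final 250–0.98 µg/mL (DMSO ≤1%). Inoculum 100 µL, 1–5 × 10³ CFU/mL, 200 µL final. Each well includes growth (DMSO, no compound) and sterility controls. % inhibition = 100 − (CTW−SCW)/(GCW−SCW) × 100, run in duplicate.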

Candida albicans [3] = test: Antifungal activity against Candida albicans ATCC 10231 assessed as growth inhibition at 31.25 ug/mL after 24 hrs by microplate reader analysis; assay type: functional; settings: ATCC 10231, 24 h, read-out: GI; in short: as §2
Candida albicans [4] = test: Fungicidal activity against Candida albicans ATCC 10231 after 48 hrs by agar plate dilution method; assay type: functional; settings: ATCC 10231, 48 h
In short: (§3)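 MFC: after the microdilution MIC, material from each clear well was plated onto RPMI-1640 agar buffered with MOPS. Plates incubated at 30 °C and read after 48 h. MFC is the lowest concentration giving total inhibition of visible growth.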

Cryptococcus neoformans [5] = test: Antifungal activity against Cryptococcus neoformans ATCC 32264 assessed as growth inhibition at 125 ug/mL after 48 hrs by microplate reader analysis; assay type: functional; settings: ATCC 32264, 48 h, read-out: GI; in short: as §1
Candida albicans [6] = test: Antifungal activity against Candida albicans ATCC 10231 assessed as growth inhibition at 62.5 ug/mL after 24 hrs by microplate reader analysis; assay type: functional; settings: ATCC 10231, 24 h, read-out: GI; in short: as §2
Cryptococcus neoformans [7] = test: Fungicidal activity against Cryptococcus neoformans ATCC 32264 after 48 hrs by agar plate dilution method; assay type: functional; settings: ATCC 32264, 48 h; in short: as §3
Cryptococcus neoformans [8] = test: Antifungal activity against Cryptococcus neoformans ATCC 32264 assessed as growth inhibition at 31.25 ug/mL after 48 hrs by microplate reader analysis; assay type: functional; settings: ATCC 32264, 48 h, read-out: GI; in short: as §1
Cryptococcus neoformans [9] = test: Antifungal activity against Cryptococcus neoformans ATCC 32264 assessed as growth inhibition at 250 ug/mL after 48 hrs by microplate reader analysis; assay type: functional; settings: ATCC 32264, 48 h, read-out: GI; in short: as §1
Candida albicans [10] = test: Antifungal activity against Candida albicans ATCC 10231 after 24 hrs by microplate reader analysis; assay type: functional; settings: ATCC 10231, 24 h; in short: as §2
Candida albicans [11] = test: Antifungal activity against Candida albicans ATCC 10231 after 48 hrs by NCCLS broth microdilution method; assay type: functional; settings: ATCC 10231, 48 h, read-out: MIC100
In short: (§4)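 Yeast MIC by NCCLS M27-A3 broth microdilution in RPMI-1640 buffered to pH 7.0 with MOPS. Twofold dilutions of 250–0.98 µg/mL, final DMSO ≤1%. Inoculum 1–5 × 10³ CFU/mL. Incubated at 30 °C in a moist dark chamber. Read visually at 48 h. MIC100 is the lowest concentration with no visible growth versus drug-free control.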

Candida tropicalis [12] = test: Antifungal activity against Candida tropicalis by microplate reader analysis; assay type: functional
Candida tropicalis [13] = test: Antifungal activity against Candida tropicalis after 48 hrs by NCCLS broth microdilution method; assay type: functional; settings: read-out: MIC100; in short: as §4
Cryptococcus neoformans [14] = test: Antifungal activity against Cryptococcus neoformans ATCC 32264 assessed as growth inhibition at 15.6 ug/mL after 48 hrs by microplate reader analysis; assay type: functional; settings: ATCC 32264, 48 h, read-out: GI; in short: as §1
Trichophyton rubrum [15] = test: Fungicidal activity against Trichophyton rubrum CCC 110 at 0.98 to 250 ug/mL after 48 hrs by agar plate dilution method; assay type: functional, organism-based
In short: (§5)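 Samples from each clear well of the MIC broth microdilution tray were plated onto RPMI-1640 agar buffered with MOPS. That tray had compounds twofold diluted in RPMI (pH 7.0, MOPS) from 250–0.98 µg/mL with inoculum of 1–5 × 10³ CFU/mL, incubated at 28–30 °C for dermatophytes. Plates were incubated at 30 °C and read at 48 h. MFC was taken as the lowest concentration giving total inhibition of visible growth.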

Cryptococcus neoformans [16] = test: Antifungal activity against Cryptococcus neoformans ATCC 32264 assessed as growth inhibition at 7.8 ug/mL after 48 hrs by microplate reader analysis; assay type: functional; settings: ATCC 32264, 48 h, read-out: GI; in short: as §1
Trichophyton rubrum [17] = test: Antifungal activity against Trichophyton rubrum CCC 110 by NCCLS broth microdilution method; assay type: functional; settings: read-out: MIC100
In short: (§6)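 MIC by broth microdilution per NCCLS M27-A3/M38-A2 in RPMI-1640 buffered to pH 7.0 with MOPS. Twofold dilutions from 250–0.98 µg/mL, final DMSO ≤1%. Inoculum 1–5 × 10³ CFU/mL. Incubated in a moist dark chamber, 30 °C for Aspergillus and 28–30 °C for dermatophytes. Read visually when control growth allowed. Endpoint is the lowest concentration giving total inhibition of visible growth (MIC100).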

[18] = test system: Trichophyton mentagrophytes; test: Fungicidal activity against Trichophyton mentagrophytes ATCC 9972 at 0.98 to 250 ug/mL after 48 hrs by agar plate dilution method; assay type: functional, organism-based; in short: as §5
Cryptococcus neoformans [19] = test: Antifungal activity against Cryptococcus neoformans ATCC 32264 assessed as growth inhibition at 3.9 ug/mL after 48 hrs by microplate reader analysis; assay type: functional; settings: ATCC 32264, 48 h, read-out: GI; in short: as §1
Candida tropicalis [20] = test: Fungicidal activity against Candida tropicalis after 48 hrs by agar plate dilution method; assay type: functional; in short: as §3
Aspergillus flavus = test: Antifungal activity against Aspergillus flavus ATCC 9170 at 0.98 to 250 ug/mL by NCCLS broth microdilution method; assay type: functional, organism-based; in short: as §6
Candida tropicalis [21] = test: Antifungal activity against Candida tropicalis assessed as growth inhibition at 3.9 ug/mL by microplate reader analysis; assay type: functional; settings: read-out: GI
Candida albicans [22] = test: Antifungal activity against Candida albicans ATCC 10231 assessed as growth inhibition at 250 ug/mL after 24 hrs by microplate reader analysis; assay type: functional; settings: ATCC 10231, 24 h, read-out: GI; in short: as §2
Aspergillus fumigatus = test: Antifungal activity against Aspergillus fumigatus ATCC 26934 at 0.98 to 250 ug/mL by NCCLS broth microdilution method; assay type: functional, organism-based; in short: as §6
Cryptococcus neoformans [23] = test: Antifungal activity against Cryptococcus neoformans ATCC 32264 assessed as growth inhibition at 62.5 ug/mL after 48 hrs by microplate reader analysis; assay type: functional; settings: ATCC 32264, 48 h, read-out: GI; in short: as §1
Candida tropicalis [24] = test: Antifungal activity against Candida tropicalis assessed as growth inhibition at 62.5 ug/mL by microplate reader analysis; assay type: functional; settings: read-out: GI
[25] = test system: Trichophyton mentagrophytes; test: Antifungal activity against Trichophyton mentagrophytes ATCC 9972 by NCCLS broth microdilution method; assay type: functional; settings: read-out: MIC100; in short: as §6
Nannizzia gypsea = test: Antifungal activity against Microsporum gypseum CCC 115 at 0.98 to 250 ug/mL by NCCLS broth microdilution method; assay type: functional, organism-based; in short: as §6
Candida tropicalis [26] = test: Antifungal activity against Candida tropicalis assessed as growth inhibition at 250 ug/mL by microplate reader analysis; assay type: functional; settings: read-out: GI
Candida tropicalis [27] = test: Antifungal activity against Candida tropicalis assessed as growth inhibition at 31.25 ug/mL by microplate reader analysis; assay type: functional; settings: read-out: GI
Candida tropicalis [28] = test: Antifungal activity against Candida tropicalis assessed as growth inhibition at 125 ug/mL by microplate reader analysis; assay type: functional; settings: read-out: GI
[29] = Acute toxicity in bony fish assessed as mortality at 35 ug/mL after 96 hrs; settings: actinopterygii; read-out: Activity
In short: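 Guppy (Poecilia reticulata) acute static exposure: 10 fish per concentration in 2 L wide-mouthed jars holding the test solution. Compounds were added from […] to give the final concentrations. Dead fish were counted and removed every 24 h, with general condition noted; percentage mortality was scored at 96 h. Two experiments, each in triplicate.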

Candida albicans [30] = test: Antifungal activity against Candida albicans ATCC 10231 assessed as growth inhibition at 125 ug/mL after 24 hrs by microplate reader analysis; assay type: functional; settings: ATCC 10231, 24 h, read-out: GI; in short: as §2
Candida tropicalis [31] = test: Antifungal activity against Candida tropicalis assessed as growth inhibition at 7.8 ug/mL by microplate reader analysis; assay type: functional; settings: read-out: GI
Candida albicans [32] = test: Antifungal activity against Candida albicans ATCC 10231 assessed as growth inhibition at 7.8 ug/mL after 24 hrs by microplate reader analysis; assay type: functional; settings: ATCC 10231, 24 h, read-out: GI; in short: as §2
Cryptococcus neoformans [33] = test: Antifungal activity against Cryptococcus neoformans ATCC 32264 after 48 hrs by NCCLS broth microdilution method; assay type: functional; settings: ATCC 32264, 48 h, read-out: MIC100; in short: as §4
Candida tropicalis [34] = test: Antifungal activity against Candida tropicalis assessed as growth inhibition at 15.6 ug/mL by microplate reader analysis; assay type: functional; settings: read-out: GI
Candida albicans [35] = test: Antifungal activity against Candida albicans ATCC 10231 assessed as growth inhibition at 15.6 ug/mL after 24 hrs by microplate reader analysis; assay type: functional; settings: ATCC 10231, 24 h, read-out: GI; in short: as §2
Aspergillus niger = test: Antifungal activity against Aspergillus niger ATCC 9029 at 0.98 to 250 ug/mL by NCCLS broth microdilution method; assay type: functional, organism-based; in short: as §6

Work on `CCCCNc1nc(N)nc(OC)c1N=O` yielded an MIC50 (Cryptococcus neoformans [1]) of 7.8 µg/mL (≈ 34.6 µM), an inhibition of growth at 3.9 µg/mL (Candida albicans [2]) of 20% and an inhibition of growth at 31.25 µg/mL (Candida albicans [3]) of 98.2%. The MFC (Candida albicans [4]) was 250 µg/mL (≈ 1110 µM), the inhibition of growth at 125 µg/mL (Cryptococcus neoformans [5]) was 100% and the inhibition of growth at 62.5 µg/mL (Candida albicans [6]) was 100%. The MFC (Cryptococcus neoformans [7]) was 250 µg/mL (≈ 1110 µM), the inhibition of growth at 31.25 µg/mL (Cryptococcus neoformans [8]) was 75% and the inhibition of growth at 250 µg/mL (Cryptococcus neoformans [9]) was 100%. It also gave an MIC50 (Candida albicans [10]) of 7.8 µg/mL (≈ 34.6 µM), an MIC (Candida albicans [11]) of 62.5 µg/mL (≈ 277 µM) and an MIC50 (Candida tropicalis [12]) of 7.8 µg/mL (≈ 34.6 µM). For the same molecule, the MIC (Candida tropicalis [13]) was 62.5 µg/mL (≈ 277 µM), the inhibition of growth at 15.6 µg/mL (Cryptococcus neoformans [14]) was 63.1% and the Activity (Trichophyton rubrum [15]) was “inactive”. For the same molecule, the inhibition of growth at 7.8 µg/mL (Cryptococcus neoformans [16]) was 52.4%, the MIC (Trichophyton rubrum [17]) was 250 µg/mL (≈ 1110 µM) and the Activity [18] was “inactive”. The inhibition of growth at 3.9 µg/mL (Cryptococcus neoformans [19]) was 11.3%, the MFC (Candida tropicalis [20]) was 250 µg/mL (≈ 1110 µM) and the Activity (Aspergillus flavus) was “inactive”. The inhibition of growth at 3.9 µg/mL (Candida tropicalis [21]) was 16.3%, the inhibition of growth at 250 µg/mL (Candida albicans [22]) was 100% and the Activity (Aspergillus fumigatus) was “inactive”. For the same molecule, the inhibition of growth at 62.5 µg/mL (Cryptococcus neoformans [23]) was 85.5%, the inhibition of growth at 62.5 µg/mL (Candida tropicalis [24]) was 100% and the MIC [25] was 250 µg/mL (≈ 1110 µM). For the same molecule, the Activity (Nannizzia gypsea) was “inactive”, the inhibition of growth at 250 µg/mL (Candida tropicalis [26]) was 100% and the inhibition of growth at 31.25 µg/mL (Candida tropicalis [27]) was 93.2%. For the same molecule, the inhibition of growth at 125 µg/mL (Candida tropicalis [28]) was 100%, the mortality at 96 h, 35 ug/mL [29] was 0% and the inhibition of growth at 125 µg/mL (Candida albicans [30]) was 100%. The inhibition of growth at 7.8 µg/mL (Candida tropicalis [31]) was 57.7%, the inhibition of growth at 7.8 µg/mL (Candida albicans [32]) was 50.4% and the MIC (Cryptococcus neoformans [33]) was 125 µg/mL (≈ 555 µM). The inhibition of growth at 15.6 µg/mL (Candida tropicalis [34]) was 85.2%, the inhibition of growth at 15.6 µg/mL (Candida albicans [35]) was 86.2% and the Activity (Aspergillus niger) was “inactive”.

From ChEMBL document CHEMBL2146464, “Structure-activity relationship study of nitrosopyrimidines acting as antifungal agents” (Bioorg Med Chem, 2012)
